Test results as given in ChEMBL document CHEMBL1240491, “In vitro anticancer screening and radiosensitizing evaluation of some new quinolines and pyrimido[4,5-b]quinolines bearing a sulfonamide moiety” (Eur J Med Chem, 2010).

Legend:
[1] = system: MCF7; assay: Anticancer activity against human MCF7 cells assessed as survival fraction at 10 uM after 48 hrs by SRB assay; type: functional
Method in brief: (§1)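 Unirradiated MCF7 monolayers attached for 24 h after plating at 10⁴ cells/well, then exposed to a range of compound concentrations (dissolved in DMSO) with replicate wells per concentration. Incubated 48 h at 37 °C under 5% CO₂. Sulforhodamine B assay: fixation, 30 min 0.4% SRB/1% acetic acid, four acid washes, Tris-EDTA elution, colorimetric reading. Surviving fraction given as mean ± standard error.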

[2] = system: MCF7; assay: Anticancer activity against human MCF7 cells assessed as survival fraction at 50 uM after 48 hrs by SRB assay; type: functional; method in brief: as §1
[3] = system: MCF7; assay: Anticancer activity against human MCF7 cells assessed as survival fraction after 48 hrs by SRB assay; type: functional, cell-based; settings: MCF7, 48 h; method in brief: as §1
[4] = system: MCF7; assay: Anticancer activity against human MCF7 cells assessed as survival fraction at 100 uM after 48 hrs by SRB assay; type: functional; method in brief: as §1
[5] = system: MCF7; assay: Anticancer activity against human MCF7 cells assessed as survival fraction at 25 uM after 48 hrs by SRB assay; type: functional; method in brief: as §1
[6] = system: MCF7; assay: Anticancer activity against 8 Gy irradiated human MCF7 cells assessed as survival fraction at 50 uM after 48 hrs by SRB assay; type: functional
Method in brief: (§2)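 MCF7 cells seeded at 10⁴ cells/well for 24 h, then given test compound (DMSO solution; 10, 25, 50 or 100 in the concentration series) plus a single 8 Gy γ-irradiation. Incubated 48 h, 37 °C, 5% CO₂. SRB readout: fix, stain 30 min with 0.4% SRB in 1% acetic acid, wash, solubilize in Tris-EDTA, read on ELISA reader. Surviving fraction is the mean of three values ± SE.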

[7] = system: MCF7; assay: Anticancer activity against 8 Gy irradiated human MCF7 cells assessed as survival fraction at 100 uM after 48 hrs by SRB assay; type: functional; method in brief: as §2
[8] = system: MCF7; assay: Anticancer activity against 8 Gy irradiated human MCF7 cells assessed as survival fraction after 48 hrs by SRB assay; type: functional, cell-based; settings: MCF7, light or radiation study; method in brief: as §2
[9] = system: MCF7; assay: Anticancer activity against 8 Gy irradiated human MCF7 cells assessed as survival fraction at 10 uM after 48 hrs by SRB assay; type: functional; method in brief: as §2
[10] = system: MCF7; assay: Anticancer activity against 8 Gy irradiated human MCF7 cells assessed as survival fraction at 25 uM after 48 hrs by SRB assay; type: functional; method in brief: as §2

SMILES	Activity [1]	Activity [2]	IC50 [3]	Activity [4]	Activity [5]	Activity [6]	Activity [7]	IC50 [8]	Activity [9]	Activity [10]
CC1(C)CC(=O)C2=C(C1)N(c1ccc(S(N)(=O)=O)cc1)c1ncnc(NN)c1C2c1ccc(Cl)cc1 (stereo not drawn)	0.94	0.672	76 µM	0.358	0.788	–	–	–	–	–
CC1(C)CC(=O)C2=C(C1)N(c1ccc(S(N)(=O)=O)cc1)C(N)=C(C#N)C2c1ccc(Cl)cc1 (stereo not drawn)	0.915	0.429	72.9 µM	0.484	0.612	–	–	–	–	–
CC1(C)CC(=O)C2=C(C1)N(c1ccc(S(N)(=O)=O)cc1)c1nc[nH]c(=O)c1C2c1ccc(Cl)cc1 (stereo not drawn)	0.891	0.499	76.8 µM	0.468	0.676	–	–	–	–	–
CC(=O)NC1=C(C#N)C(c2ccc(Cl)cc2)C2=C(CC(C)(C)CC2=O)N1c1ccc(S(N)(=O)=O)cc1 (stereo not drawn)	0.948	0.446	64.5 µM	0.324	0.779	0.31	0.137	33.1 µM	0.427	0.503
CC(=O)N(C(C)=O)C1=C(C#N)C(c2ccc(Cl)cc2)C2=C(CC(C)(C)CC2=O)N1c1ccc(S(N)(=O)=O)cc1 (stereo not drawn)	0.895	0.504	72.1 µM	0.414	0.773	–	–	–	–	–
Cc1nc2c(c(=O)[nH]1)C(c1ccc(Cl)cc1)C1=C(CC(C)(C)CC1=O)N2c1ccc(S(N)(=O)=O)cc1 (stereo not drawn)	0.976	0.45	85.9 µM	0.557	0.721	–	–	–	–	–
CC1(C)CC(=O)C2=C(C1)N(c1ccc(S(N)(=O)=O)cc1)c1ncnc(N)c1C2c1ccc(Cl)cc1 (stereo not drawn)	0.886	0.495	96.6 µM	0.602	0.612	–	–	–	–	–
CCO/C=N/C1=C(C#N)C(c2ccc(Cl)cc2)C2=C(CC(C)(C)CC2=O)N1c1ccc(S(N)(=O)=O)cc1 (stereo not drawn)	0.803	0.498	97.2 µM	0.607	0.551	–	–	–	–	–
CC1(C)CC(=O)C2=C(C1)N(c1ccc(S(N)(=O)=O)cc1)C(NC(=O)CCl)=C(C#N)C2c1ccc(Cl)cc1 (stereo not drawn)	0.986	0.523	84.3 µM	0.502	0.736	–	–	–	–	–
CC1(C)CC(=O)C2=C(C1)N(c1ccc(S(N)(=O)=O)cc1)c1nc(CCl)[nH]c(=O)c1C2c1ccc(Cl)cc1 (stereo not drawn)	0.914	0.731	> 100 µM	0.625	0.775	–	–	–	–	–
CC1(C)CC(=O)C2=C(C1)N(c1ccc(S(N)(=O)=O)cc1)c1nc(CC#N)[nH]c(=O)c1C2c1ccc(Cl)cc1 (stereo not drawn)	0.971	0.774	> 100 µM	0.525	0.901	–	–	–	–	–
CCNC(=S)NC1=C(C#N)C(c2ccc(Cl)cc2)C2=C(CC(C)(C)CC2=O)N1c1ccc(S(N)(=O)=O)cc1 (stereo not drawn)	0.916	0.594	99.6 µM	0.561	0.837	–	–	–	–	–
CC1(C)CC(=O)C2=C(C1)N(c1ccc(S(N)(=O)=O)cc1)C(N1C(=O)CCC1=O)=C(C#N)C2c1ccc(Cl)cc1 (stereo not drawn)	0.93	0.584	95.2 µM	0.549	0.813	–	–	–	–	–
CC1(C)CC(=O)C2=C(C1)N(c1ccc(S(N)(=O)=O)cc1)C(N)=C(C(N)=O)C2c1ccc(Cl)cc1 (stereo not drawn)	0.922	0.445	71.9 µM	0.452	0.662	0.281	0.282	44.4 µM	0.653	0.517
CC1(C)CC(=O)C2=C(C1)N(c1ccc(S(N)(=O)=O)cc1)C(N)=C(C1=NCCN1)C2c1ccc(Cl)cc1 (stereo not drawn)	0.939	0.568	> 100 µM	0.621	0.763	–	–	–	–	–
CC(=O)CC(=O)NC1=C(C#N)C(c2ccc(Cl)cc2)C2=C(CC(C)(C)CC2=O)N1c1ccc(S(N)(=O)=O)cc1 (stereo not drawn)	0.897	0.648	> 100 µM	0.549	0.82	–	–	–	–	–
CC1(C)CC(=O)C2=C(C1)N(c1ccc(S(N)(=O)=O)cc1)c1nc[nH]c(=S)c1C2c1ccc(Cl)cc1 (stereo not drawn)	0.927	0.884	> 100 µM	0.814	0.91	–	–	–	–	–
CC1(C)CC(=O)C2=C(C1)N(c1ccc(S(N)(=O)=O)cc1)c1ncnc(Cl)c1C2c1ccc(Cl)cc1 (stereo not drawn)	0.843	0.476	86.5 µM	0.546	0.696	–	–	–	–	–
CCOC(=O)Cn1cnc2c(c1=O)C(c1ccc(Cl)cc1)C1=C(CC(C)(C)CC1=O)N2c1ccc(S(N)(=O)=O)cc1 (stereo not drawn)	0.954	0.653	> 100 µM	0.563	0.88	–	–	–	–	–
CC1(C)CC(=O)C2=C(C1)N(c1ccc(S(N)(=O)=O)cc1)c1ncnc(N=C=S)c1C2c1ccc(Cl)cc1 (stereo not drawn)	0.972	0.419	79.6 µM	0.515	0.721	–	–	–	–	–
COc1cccc2c1C(=O)c1c(O)c3c(c(O)c1C2=O)C[C@@](O)(C(=O)CO)C[C@@H]3O[C@H]1C[C@H](N)[C@H](O)[C@H](C)O1 [DOXORUBICIN]	0.721	0.461	–	0.494	–	–	–	–	–	–
